# Measured values taken from ChEMBL document CHEMBL2321840, “Synthesis and structure-activity relationships of indazole arylsulfonamides as allosteric CC-chemokine receptor 4 (CCR4) antagonists” (J Med Chem, 2013).
# Assays:
# [1] = Oral bioavailability in CD rat at 1 mg/kg; type: ADME, organism-based; conditions: in vivo
# In short: (§1)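 CD rat pharmacokinetics, with compounds given as solutions in DMSO–PEG200–H₂O (5:45:50); one analogue used a 10:40:50 ratio.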
# [2] = Oral bioavailability in Beagle dog at 1 mg/kg; type: ADME, organism-based, Canis lupus familiaris; conditions: in vivo
# [3] = (§2) Volume of distribution at steady state in Beagle dog at 0.5 mg/kg, iv; type: ADME, organism-based, Canis lupus familiaris; design: dose 0.5 mg/kg, route intravenous; conditions: beagle, in vivo, read-out: Vdss
# [4] = Plasma protein binding in human by equilibrium dialysis technique; type: ADME, cell-free; conditions: read-out: PPB (converted)
# In short: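 Rapid equilibrium dialysis in CD rat, beagle dog or human plasma, with compound at a nominal 1 μg/mL; n = 3.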
# in vivo [5] = conditions: CD, rat, iv, 1 mg/kg
# in vivo [6] = conditions: CD, rat, iv, 1 mg/kg; remark: listed apart in the source
# [7] = Lipophilicity, log D of the compound by chromatographic analysis; type: physicochemical
# In short: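 Chromatographic log D measured at pH 7.4.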
# in vivo [8] = conditions: beagle, dog, iv, 0.5 mg/kg
# [9] = Volume of distribution at steady state in CD rat at 1 mg/kg, iv and 1 mg/kg, po; type: ADME, organism-based; conditions: in vivo, read-out: Vdss; in short: as §1
# [10] = biological target: T1, C-C chemokine receptor type 4 (Homo sapiens, UniProt P51679); assay: Antagonist activity at human recombinant CCR4 receptor expressed in CHO cell membranes by [35S]GTPgammaS binding assay; type: functional
# T1 sequence (P51679 whole entry): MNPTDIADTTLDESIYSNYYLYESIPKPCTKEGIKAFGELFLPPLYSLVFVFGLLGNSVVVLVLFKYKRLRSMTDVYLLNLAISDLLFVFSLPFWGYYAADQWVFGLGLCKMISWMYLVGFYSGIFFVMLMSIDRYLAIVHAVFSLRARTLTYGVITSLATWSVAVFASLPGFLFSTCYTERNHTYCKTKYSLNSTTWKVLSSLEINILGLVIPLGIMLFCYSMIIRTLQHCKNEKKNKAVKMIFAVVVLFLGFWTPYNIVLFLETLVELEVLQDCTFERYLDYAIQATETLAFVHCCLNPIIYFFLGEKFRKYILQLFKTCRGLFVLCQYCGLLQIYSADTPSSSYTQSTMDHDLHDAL
# [11] = biological target: T1, C-C chemokine receptor type 4; assay: Antagonist activity at CCR4 receptor in human whole blood assessed as F-actin polymerization after 30 mins by FACS-based flow cytometric analysis; conditions: read-out: pA2 (converted)
# [12] = Kinetic solubility of the compound by chemiluminescent nitrogen detection assay; type: physicochemical; conditions: read-out: Kinetic_solubility
# in vivo [13] = conditions: beagle, dog, iv, 0.5 mg/kg; remark: listed apart in the source
# [14] = Equilibrium solubility of the compound in simulated gastric fluid at pH 1.6 after 24 hrs by HPLC analysis; type: physicochemical
# In short: (§3)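 Solid compound was equilibrated 24 h in the stated medium: water, SGF pH 1.6, FeSSIF pH 6.5, FaSSIF pH 6.5 or saline. Dissolved compound was quantified by HPLC.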
# [15] = Equilibrium solubility of the compound in water after 24 hrs by HPLC analysis; type: physicochemical; in short: as §3
# [16] = Equilibrium solubility of the compound in fasted-state simulated intestinal fluid at pH 6.5 after 24 hrs by HPLC analysis; type: physicochemical; in short: as §3
# [17] = Equilibrium solubility of the compound in fed-state simulated intestinal fluid at pH 6.5 after 24 hrs by HPLC analysis; type: physicochemical; in short: as §3
# Canis familiaris [18] = assay: as §2; type: ADME, organism-based, Canis lupus familiaris; design: dose 0.5 mg/kg, route intravenous; conditions: in vivo
# Canis familiaris [19] = species on record: Canis familiaris; conditions: dog, in vivo, iv, 0.5 mg/kg
bioavailability [1] [%],bioavailability [2] [%],Vd [3] [L/kg],fraction unbound [4],half-life (in vivo [5]) [h],clearance (in vivo [6]) [mL/min/kg],chromatographic logD [7],clearance (in vivo [8]) [mL/min/kg],Vd [9] [L/kg],IC50 [10] [nM],Kb [11] [nM],solubility kinetic [12] [µg/mL],half-life (in vivo [13]) [h],solubility thermodynamic at 24 h [14] [µg/mL],solubility thermodynamic at 24 h [15] [µg/mL],solubility thermodynamic at 24 h [16] [µg/mL],solubility thermodynamic at 24 h [17] [µg/mL],Vdss (Canis familiaris [18]) [L/kg],t1/2 (Canis familiaris [19]) [h],Structure (SMILES)
32,39,3,0.018,1.2,18,3.9,41,0.78,15.8,79.4,≥ 212,2.6,,,,,,,COc1cccc2c1c(NS(=O)(=O)c1ccc(Cl)s1)nn2Cc1cccc(CNC(=O)[C@@H]2COCCN2)c1
90,,,,1.8,19,4.2,,1.5,15.8,631,≥ 198,,1,32,36,33,,,COc1cc(F)cc2c1c(NS(=O)(=O)c1ccc(Cl)s1)nn2Cc1cccc(CNC(=O)C(C)(C)O)c1
19,81,6,0.054,0.8,17,3.1,17,0.79,15.8,200,191,5.9,,,,,,,CN[C@H](C)C(=O)NCc1cccc(Cn2nc(NS(=O)(=O)c3ccc(Cl)s3)c3c(OC)cccc32)c1
< 1,,,0.078,3,29,3.3,,2.6,15.8,126,≥ 220,,,,,,11,0.95,COc1cccc2c1c(NS(=O)(=O)c1ccc(Cl)s1)nn2Cc1cccc(CNC(=O)[C@@H]2CCCCN2)c1
